Reference: paper PMC11439047 (Nature Communications, 2024)
Where a chain is given by its changes, count along the chain named.

How the values were obtained:
WT-P2X1 receptor = molecular target: T1, WT-P2X1 receptor (Homo sapiens, UniProt P51575); assay: Calcium ion influx assay; assay type: cell-based; settings: read-out: potency; WT-P2X1, Fig. 4B
T1 sequence (P51575 1-399): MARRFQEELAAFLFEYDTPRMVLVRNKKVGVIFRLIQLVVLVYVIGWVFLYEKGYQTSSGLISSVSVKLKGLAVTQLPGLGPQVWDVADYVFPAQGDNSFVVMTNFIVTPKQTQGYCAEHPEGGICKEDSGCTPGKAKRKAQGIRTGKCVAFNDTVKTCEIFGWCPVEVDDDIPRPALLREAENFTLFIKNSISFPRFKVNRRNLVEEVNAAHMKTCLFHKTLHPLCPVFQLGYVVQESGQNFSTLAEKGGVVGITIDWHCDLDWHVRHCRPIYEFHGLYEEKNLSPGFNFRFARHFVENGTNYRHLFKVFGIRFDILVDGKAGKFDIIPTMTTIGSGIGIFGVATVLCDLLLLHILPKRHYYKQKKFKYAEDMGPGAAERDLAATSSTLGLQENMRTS

P2X1 receptor K136W = molecular target: T2, P2X1 receptor K136W (Homo sapiens, UniProt P51575, K136W); assay: Saturation radioligand binding with [3H]-α,β-methylene ATP
T2 sequence (P51575 1-399 K136W): T1 sequence (P51575 1-399) with K136W
Summary of the method: (§1)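 Whole HEK293 Flp-In T-REx cells stably expressing receptor, tetracycline-induced (150 ng/ml, 2 days), 15,000 cells/well, washed in HEPES binding buffer pH 7.4 with Ca2+/Mg2+. Increasing [3H]-α,β-methylene ATP added, 3 h room temperature with gentle agitation; non-specific binding with 10 μM ATP. Ice-cold 0.9% NaCl washes, scintillation counting (CCPM). Specific binding fitted one-site; values above 300 nM termed not defined.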

P2X1 receptor F188L = molecular target: T3, P2X1 receptor F188L (Homo sapiens, UniProt P51575, F188L); assay: Calcium ion influx assay; assay type: cell-based; settings: maximal α,β-methylene ATP
T3 sequence (P51575 1-399 F188L): T1 sequence (P51575 1-399) with F188L

P2X1 receptor K215A = molecular target: T4, P2X1 receptor K215A (Homo sapiens, UniProt P51575, K215A); assay: Saturation radioligand binding with [3H]-α,β-methylene ATP
T4 sequence (P51575 1-399 K215A): T1 sequence (P51575 1-399) with K215A
Summary of the method: as §1

P2X1 receptor S286A = molecular target: T5, P2X1 receptor S286A (Homo sapiens, UniProt P51575, S286A); assay: as above
T5 sequence (P51575 1-399 S286A): T1 sequence (P51575 1-399) with S286A
Summary of the method: as §1

P2X1 receptor E282A = molecular target: T6, P2X1 receptor E282A (Homo sapiens, UniProt P51575, E282A); assay: as above
T6 sequence (P51575 1-399 E282A): T1 sequence (P51575 1-399) with E282A
Summary of the method: as §1

EC50 (WT-P2X1 receptor): 99 nM
binding affinity compared to WT-P2X1 (P2X1 receptor K136W): similar
time to achieve 50% decay, times WT-P2X1 (P2X1 receptor F188L): approximately 1.5 times
binding affinity compared to WT-P2X1 (P2X1 receptor K215A): similar
binding affinity compared to WT-P2X1 (P2X1 receptor S286A): comparable to that of WT-P2X1
binding affinity compared to WT-P2X1 (P2X1 receptor E282A): similar
SMILES: Nc1ncnc2c1ncn2[C@@H]1O[C@H](COP(=O)(O)CP(=O)(O)OP(=O)(O)O)[C@@H](O)[C@H]1O [α,β-methylene ATP]
